Data on seven compounds can be found in ChEMBL document CHEMBL2331357, “Bioassay-guided isolation of proanthocyanidins with antiangiogenic activities” (J Nat Prod, 2013).

One test relates to Jurkat. In words: Cytotoxicity against human Jurkat cells after 24 to 72 hrs by MTT assay. The test is classed as cell-based. The procedure, abridged: (§1)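 Cells kept in DMEM with 10% FBS, 2 mM L-glutamine, penicillin/streptomycin, 37 °C, 5% CO2, subcultured every two days. Seeded at 1 × 10^4 cells/well and grown without or with various compound concentrations; cell number quantified by MTT conversion at 24, 48 and 72 h. IC50 from at least two independent experiments in triplicate.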
In general terms: Tetrazolium dyes change colour on reduction, which living cells bring about.

The next test concerns MCF7. As to the kind of experiment: Cytotoxicity against human MCF7 cells after 24 to 72 hrs by MTT assay. Type of test: cell-based. The procedure, abridged:
as §1

In another test the target is T1, Placenta growth factor (Homo sapiens, UniProt P49763).
T1 sequence (P49763 whole entry): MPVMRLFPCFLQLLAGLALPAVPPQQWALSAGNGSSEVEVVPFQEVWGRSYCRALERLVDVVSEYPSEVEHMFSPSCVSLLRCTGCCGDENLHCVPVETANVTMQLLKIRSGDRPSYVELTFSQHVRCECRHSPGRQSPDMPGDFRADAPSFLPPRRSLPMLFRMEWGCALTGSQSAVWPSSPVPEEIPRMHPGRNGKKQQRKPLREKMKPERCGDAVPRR
In words: Binding affinity to recombinant PIGF1 (unknown origin) measured for 60 seconds by surface plasmon resonance assay. The note with it: for pKd: read-out: Kd. The procedure, abridged: (§2)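 Biacore CM5 chip; proteins (100 μg/mL in 10 mM NaOAc, pH 5.0) amine-coupled to 8−12 kRU alongside BSA and unmodified reference surfaces. Compounds from 4 mM DMSO stocks diluted 1:200 in PBS (10 mM NaH2PO4, 150 mM NaCl, pH 7.4; final DMSO 0.5%), 2-fold six-point series typically 0.025−1 μM, triplicate aliquots with buffer blanks. Association and dissociation recorded; thermodynamic KD derived.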
In general terms: Surface plasmon resonance follows binding to a sensor surface in real time, without labels.

Test [1] concerns the target T2, Vascular endothelial growth factor A, long form (Homo sapiens, UniProt P15692).
T2 sequence (P15692 whole entry): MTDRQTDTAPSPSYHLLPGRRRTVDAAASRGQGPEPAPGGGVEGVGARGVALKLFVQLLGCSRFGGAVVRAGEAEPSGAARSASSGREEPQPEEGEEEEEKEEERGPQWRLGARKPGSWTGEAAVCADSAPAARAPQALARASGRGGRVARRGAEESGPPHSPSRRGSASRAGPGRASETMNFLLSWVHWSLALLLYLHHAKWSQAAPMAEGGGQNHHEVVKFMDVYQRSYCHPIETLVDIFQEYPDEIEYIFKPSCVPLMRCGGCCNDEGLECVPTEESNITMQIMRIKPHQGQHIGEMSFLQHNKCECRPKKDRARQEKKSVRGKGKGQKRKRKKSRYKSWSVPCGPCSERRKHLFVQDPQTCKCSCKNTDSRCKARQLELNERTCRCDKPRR
As to the kind of experiment: Binding affinity to recombinant VEGFA (unknown origin) measured for 60 seconds by surface plasmon resonance assay. The note with it: for pKd: read-out: Kd. In short, it runs like this: as §2

The species named for test [2] is Gallus gallus. In words: Antiangiogenic activity in chicken embryo chorioallantoic membrane model assessed as reduction of capillary formation at 2 ug/egg after 4 days. The test is classed as functional, tissue-based. In short, it runs like this: (§3)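 Fertilized chicken eggs incubated at 37 °C, humidified, turned several times; after 4 days a 1 cm2 window opened on the broad side. Test material applied per egg; controls received albumen (100 μL/egg); retinoic acid 2 μg/egg as positive control; at least five eggs per dose. Eggs reincubated two days, then vessels photographed under microscope; branch points compared with albumen controls; mean ± SD of three experiments, Student's t-test.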

Test [3] is filed under the species Gallus gallus. In words: Antiangiogenic activity in chicken embryo chorioallantoic membrane model assessed as inhibition of blood vessels growth at 2 ug/egg after 4 days. Type of test: functional, tissue-based. In short, it runs like this: as §3
The species named for test [4] is Gallus gallus. As to the kind of experiment: Antiangiogenic activity in chicken embryo chorioallantoic membrane model assessed as reduction of number of blood vessels at 10 ug/egg after 4 days. Type of test: functional, tissue-based. The procedure, abridged:
as §3

For test [5], the target named is T3, Vascular endothelial growth factor receptor 1 (Homo sapiens, UniProt P17948). As to the kind of experiment: Inhibition of recombinant PlGF-1/VEGFR-1 (unknown origin) interaction after 1 hr by ELISA. On the technique in general: ELISA stands for enzyme-linked immunosorbent assay.
Test [6] in a line: Antiangiogenic activity in chicken embryo chorioallantoic membrane model assessed as inhibition of blood vessels growth after 4 days. Type of test: functional, tissue-based, Gallus gallus. The procedure, abridged:
as §3

The species named for test [7] is Gallus gallus. As to the kind of experiment: Antiangiogenic activity in chicken embryo chorioallantoic membrane model assessed as reduction of junction of blood vessels at 10 ug/egg after 4 days. Type of test: functional, tissue-based. In short, it runs like this: as §3
Test [8] is filed under the species Gallus gallus. As to the kind of experiment: Antiangiogenic activity in chicken embryo chorioallantoic membrane model assessed as reduction of length of blood vessels at 10 ug/egg after 4 days. Type of test: functional, tissue-based. The procedure, abridged: as §3
Test [9] is filed under the species Gallus gallus. As to the kind of experiment: Antiangiogenic activity in chicken embryo chorioallantoic membrane model assessed as inhibition of blood vessels growth at 10 ug/egg after 4 days. The test is classed as functional, tissue-based. In short, it runs like this:
as §3

Test [10] is filed under the species Gallus gallus. As to the kind of experiment: Antiangiogenic activity in chicken embryo chorioallantoic membrane model assessed as reduction of size of blood vessels at 10 ug/egg after 4 days. Type of test: functional, tissue-based. The procedure, abridged: as §3
Test [11] addresses T3, Vascular endothelial growth factor receptor 1. As to the kind of experiment: Inhibition of recombinant VEGF-A/VEGFR-1 (unknown origin) interaction after 1 hr by ELISA. The procedure, abridged: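 Competitive ELISA: Fc/VEGFR-1 coated at 0.5 μg/mL for 16 h at RT, blocked 3 h with 1% BSA. PlGF-1 (5 ng/mL) or VEGF-A (10 ng/mL) in PBS with 0.1% BSA, 5 mM EDTA, 0.004% Tween 20 added with DMSO-dissolved compound, 1 h 37 °C then 1 h RT. Biotinylated anti-ligand antibody, avidin–biotin-HRP, o-phenylenediamine/H2O2 detection at 490 nm; triplicate points, repeated twice.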

pIC50, pKd: −log10 of the molar value. Calls of active or inactive are those of the source. The calls are words filed in the database; no cut-off is given here.

T3 sequence (P17948 whole entry): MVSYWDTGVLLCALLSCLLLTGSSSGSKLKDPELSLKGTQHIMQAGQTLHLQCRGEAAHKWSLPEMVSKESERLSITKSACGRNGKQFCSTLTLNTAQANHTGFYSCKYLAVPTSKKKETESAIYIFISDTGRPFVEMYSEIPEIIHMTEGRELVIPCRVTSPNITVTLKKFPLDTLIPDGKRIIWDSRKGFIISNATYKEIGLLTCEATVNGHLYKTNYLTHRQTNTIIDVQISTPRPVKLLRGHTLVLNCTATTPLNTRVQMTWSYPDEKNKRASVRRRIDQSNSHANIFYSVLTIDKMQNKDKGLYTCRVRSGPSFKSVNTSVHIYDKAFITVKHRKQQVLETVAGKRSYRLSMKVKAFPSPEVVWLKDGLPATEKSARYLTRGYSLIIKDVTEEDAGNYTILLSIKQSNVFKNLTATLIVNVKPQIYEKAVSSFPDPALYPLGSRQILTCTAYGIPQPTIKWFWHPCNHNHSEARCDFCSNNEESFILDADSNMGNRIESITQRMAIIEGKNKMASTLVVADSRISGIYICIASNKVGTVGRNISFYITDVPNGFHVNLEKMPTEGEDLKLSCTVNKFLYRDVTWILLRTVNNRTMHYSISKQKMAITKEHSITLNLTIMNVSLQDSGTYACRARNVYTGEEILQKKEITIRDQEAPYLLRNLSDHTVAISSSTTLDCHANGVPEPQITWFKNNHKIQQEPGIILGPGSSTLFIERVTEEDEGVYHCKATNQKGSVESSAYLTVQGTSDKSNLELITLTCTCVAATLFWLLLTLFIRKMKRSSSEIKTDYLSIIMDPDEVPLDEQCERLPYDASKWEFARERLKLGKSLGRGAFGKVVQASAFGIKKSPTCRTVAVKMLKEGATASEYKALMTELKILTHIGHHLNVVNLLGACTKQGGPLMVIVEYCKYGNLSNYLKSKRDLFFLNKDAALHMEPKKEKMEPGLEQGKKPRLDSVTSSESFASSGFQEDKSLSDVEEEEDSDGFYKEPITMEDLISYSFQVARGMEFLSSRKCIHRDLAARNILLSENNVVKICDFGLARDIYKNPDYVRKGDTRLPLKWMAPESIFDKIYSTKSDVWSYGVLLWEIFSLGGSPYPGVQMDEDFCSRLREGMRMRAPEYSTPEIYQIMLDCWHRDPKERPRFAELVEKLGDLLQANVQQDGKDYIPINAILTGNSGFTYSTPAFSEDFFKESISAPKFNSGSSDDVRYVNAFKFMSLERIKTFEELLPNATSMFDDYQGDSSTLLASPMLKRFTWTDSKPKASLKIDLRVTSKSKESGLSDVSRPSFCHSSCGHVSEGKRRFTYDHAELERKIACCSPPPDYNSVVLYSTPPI

For orientation: pIC50 means −log10 of the IC50, conventionally taken in molar units. `Oc1ccc([C@@H]2C[C@@H](c3c(O)cc(O)c4c3O[C@H](c3ccc(O)cc3)[C@H](O)C4)c3c(O)cc(O)cc3O2)cc1`: the pIC50 in the test on Jurkat and in the test with MCF7 was below 4.15 each time. Further, the Kd entry (at Placenta growth factor; in test [1]) was “Not Active” in each case.

With `CC1=C(/C=C/C(C)=C/C=C/C(C)=C/C(=O)O)C(C)(C)CCC1`, the result in the test filed under Gallus gallus [2] was Active. Further, in the test filed under Gallus gallus [3], the growth inhibition (GI) stood at 75.5%.

A word on the pKd: it is −log10 of the Kd, conventionally taken in molar units. As to `Oc1ccc([C@@H]2C[C@@H](c3c(O)cc(O)c4c3O[C@H](c3ccc(O)cc3)[C@@H](O)C4)c3c(O)cc(O)cc3O2)cc1`, the result in the test listed under Gallus gallus [4], in the test filed under Gallus gallus [7], in the test filed under Gallus gallus [8] and in the test listed under Gallus gallus [10] was Active. Besides, the pIC50 with Jurkat is below 4.15; in test [5] it was 4.82; in test [11], 4.30; in the test with MCF7, below 4.15. Further, the IC50 in [6] came to 9.79 µg. The growth inhibition (GI) in the test listed under Gallus gallus [9] was determined as 56.2%. Moreover, the negative-log Kd (pKd) at Placenta growth factor is 7.96; in test [1] it was 7.80.

On to `Oc1cc(O)c2c(c1)O[C@@]1(c3ccc(O)c(O)c3)Oc3cc(O)c4c(c3[C@@H]2[C@H]1O)O[C@H](c1ccc(O)c(O)c1)[C@@H](O)C4` [PROANTHOCYANIDIN A1], for which the pIC50 with Jurkat and in the test with MCF7 was below 4.15 each time. The negative logarithm of the Kd (pKd) was 6.40 at Placenta growth factor and 6.32 in [1].

Turning to `Oc1cc(O)c2c(c1)O[C@@]1(c3ccc(O)c(O)c3)Oc3cc(O)c4c(c3[C@@H]2[C@H]1O)O[C@H](c1ccc(O)c(O)c1)[C@H](O)C4` [PROANTHOCYANIDIN A2], the pIC50 in the test on Jurkat and with MCF7 was below 4.15 each time. Further, the Kd entry (at Placenta growth factor; in test [1]) was “Not Active” in each case.

As to `O=c1cc(-c2ccc(O)c(-c3c(O)cc(O)c4c(=O)cc(-c5ccc(O)cc5)oc34)c2)oc2cc(O)cc(O)c12` [AMENTOFLAVONE], the results for the pKd (on Placenta growth factor; in [1]) were 8.09 and 7.78, respectively.

Take `Oc1ccc([C@H]2Oc3c(c(O)cc4c3[C@H]3c5c(O)cc(O)cc5O[C@@](c5ccc(O)c(O)c5)(O4)[C@@H]3O)C[C@@H]2O)cc1` [GERANIN B]: the negative logarithm of the IC50 (pIC50) with Jurkat is below 4.15; in test [11] it was 4.19; in the test with MCF7 it was below 4.15. For the same compound, the results for the negative logarithm of the Kd (pKd) (on Placenta growth factor; in test [1]) were 7.64 and 7.32, respectively.
